pIC50: −log10 of the molar value. Non-standard residues stand in square brackets, D forms with d. Residues, ends and D or L forms follow the SMILES beside them. ξ: configuration not given here. *: point of attachment. Tyr(3,5-I2) = N[C@@H](Cc1cc(I)c(O)c(I)c1)C(=O)O; Bip = N[C@@H](Cc1ccc(-c2ccccc2)cc1)C(=O)O; Tyr(3-I) = N[C@@H](Cc1ccc(O)c(I)c1)C(=O)O; Dip = N[C@H](C(=O)O)C(c1ccccc1)c1ccccc1; 1Nal = N[C@@H](Cc1cccc2ccccc12)C(=O)O; 2Nal = N[C@@H](Cc1ccc2ccccc2c1)C(=O)O; Cha = N[C@@H](CC1CCCCC1)C(=O)O; OCH2CH2Ph = c1ccc(CCO*)cc1; ξαMeS = CC(N)(CO)C(=O)O; X3 = c1ccc(CCCCO*)cc1; NHBn = c1ccc(CN*)cc1; OBn = c1ccc(CO*)cc1; X2 = CCCCO*
Each compound was assayed against T1, Myosin light chain kinase, smooth muscle (Gallus gallus, UniProt P11799) (assay: Inhibition of native form of chicken MLCK (myosin light chain kinase)).
Outline: (§1)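 Native calmodulin-dependent gizzard MLCK, over 95% homogeneous, with 200 nM calmodulin, 1 mM EGTA and about 200 μM excess free Ca2+. Started with ATP and stopped with HCl; phosphocellulose filter counting. Graphical IC50 from duplicates at four concentrations, or % inhibition at a single concentration.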

T1 sequence (P11799 whole entry): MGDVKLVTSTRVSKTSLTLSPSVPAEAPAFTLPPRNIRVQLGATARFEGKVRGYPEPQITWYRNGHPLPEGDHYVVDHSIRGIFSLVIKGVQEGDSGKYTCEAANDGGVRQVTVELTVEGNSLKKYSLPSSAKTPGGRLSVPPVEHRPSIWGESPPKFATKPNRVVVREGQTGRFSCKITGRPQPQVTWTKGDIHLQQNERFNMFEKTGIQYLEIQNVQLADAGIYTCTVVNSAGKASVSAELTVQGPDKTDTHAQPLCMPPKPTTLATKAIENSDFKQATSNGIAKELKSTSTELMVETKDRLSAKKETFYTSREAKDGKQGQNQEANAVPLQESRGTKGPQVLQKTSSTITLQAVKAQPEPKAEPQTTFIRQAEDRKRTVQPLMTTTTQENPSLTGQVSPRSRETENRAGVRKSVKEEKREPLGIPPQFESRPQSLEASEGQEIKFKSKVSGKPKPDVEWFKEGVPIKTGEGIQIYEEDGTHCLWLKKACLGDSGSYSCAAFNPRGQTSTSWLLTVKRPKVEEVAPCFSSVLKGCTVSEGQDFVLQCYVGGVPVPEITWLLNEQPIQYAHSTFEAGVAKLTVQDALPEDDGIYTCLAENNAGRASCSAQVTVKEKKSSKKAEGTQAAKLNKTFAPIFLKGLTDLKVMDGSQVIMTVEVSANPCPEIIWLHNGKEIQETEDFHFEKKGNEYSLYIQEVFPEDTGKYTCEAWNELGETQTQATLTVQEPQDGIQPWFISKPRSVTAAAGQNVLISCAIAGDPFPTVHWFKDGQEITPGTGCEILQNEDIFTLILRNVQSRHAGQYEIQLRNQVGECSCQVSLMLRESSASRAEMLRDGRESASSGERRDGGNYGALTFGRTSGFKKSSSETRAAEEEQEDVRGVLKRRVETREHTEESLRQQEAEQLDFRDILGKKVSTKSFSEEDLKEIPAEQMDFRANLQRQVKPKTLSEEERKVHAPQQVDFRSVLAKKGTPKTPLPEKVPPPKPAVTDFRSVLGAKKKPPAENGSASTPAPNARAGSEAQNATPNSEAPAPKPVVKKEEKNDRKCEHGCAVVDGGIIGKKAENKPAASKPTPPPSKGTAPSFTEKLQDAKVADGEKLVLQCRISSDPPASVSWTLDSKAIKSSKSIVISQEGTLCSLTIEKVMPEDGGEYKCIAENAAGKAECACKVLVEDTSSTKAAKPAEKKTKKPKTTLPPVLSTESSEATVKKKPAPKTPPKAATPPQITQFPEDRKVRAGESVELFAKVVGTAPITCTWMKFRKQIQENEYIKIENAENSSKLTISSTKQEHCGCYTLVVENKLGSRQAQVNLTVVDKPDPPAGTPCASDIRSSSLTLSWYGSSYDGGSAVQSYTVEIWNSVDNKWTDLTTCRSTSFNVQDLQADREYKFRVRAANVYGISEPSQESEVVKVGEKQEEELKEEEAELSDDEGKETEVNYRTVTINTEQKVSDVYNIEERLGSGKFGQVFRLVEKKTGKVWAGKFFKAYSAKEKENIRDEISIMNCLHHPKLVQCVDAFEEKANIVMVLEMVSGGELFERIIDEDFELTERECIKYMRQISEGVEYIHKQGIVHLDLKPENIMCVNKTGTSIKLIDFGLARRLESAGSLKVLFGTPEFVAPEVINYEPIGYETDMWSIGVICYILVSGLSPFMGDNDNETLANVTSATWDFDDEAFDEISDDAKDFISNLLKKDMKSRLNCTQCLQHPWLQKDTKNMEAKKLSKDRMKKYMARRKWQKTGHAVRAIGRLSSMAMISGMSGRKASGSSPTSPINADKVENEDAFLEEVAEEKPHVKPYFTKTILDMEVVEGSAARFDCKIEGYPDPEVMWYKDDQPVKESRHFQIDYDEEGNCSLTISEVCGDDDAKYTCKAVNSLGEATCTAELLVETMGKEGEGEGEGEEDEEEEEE

Compound	pIC50
CSCC[C@H](NC(=O)[C@H](CC(N)=O)NC(=O)[C@@H](N)CO)C(=O)N[C@@H](Cc1ccccc1)C(=O)N[C@@H](C)C(=O)OCc1ccccc1 (H-SNMFA-OBn)	4.52
CC(C)[C@H](NC(=O)[C@H](CC(N)=O)NC(=O)[C@@H](N)CO)C(=O)N[C@@H](Cc1ccccc1)C(=O)OCc1ccccc1 (H-SNVF-OBn)	3.80
CC(C)[C@H](NC(=O)[C@H](CC(N)=O)NC(=O)[C@@H](N)CO)C(=O)N[C@@H](Cc1cccc2ccccc12)C(=O)N[C@@H](C)C(=O)OCc1ccccc1 (H-SNV[1Nal]A-OBn)	5.70
CC(C)[C@H](NC(=O)[C@H](CC(N)=O)NC(=O)[C@@H](N)CO)C(=O)N[C@@H](Cc1ccccc1)C(=O)N[C@@H](C)C(=O)OCCc1ccccc1 (H-SNVFA-OCH2CH2Ph)	4.82
CC(C)[C@H](NC(=O)[C@H](CC(N)=O)NC(=O)[C@@H](N)[C@@H](C)O)C(=O)N[C@@H](Cc1ccccc1)C(=O)N[C@@H](C)C(=O)OCc1ccccc1 (H-TNVFA-OBn)	4.74
CC(C)[C@H](NC(=O)[C@H](CC(N)=O)NC(=O)[C@@H](N)CO)C(=O)N[C@@H](Cc1ccccc1)C(=O)N[C@@H](CO)C(=O)OCc1ccccc1 (H-SNVFS-OBn)	4.37
CC(C)[C@H](NC(=O)[C@H](CC(N)=O)NC(=O)[C@H](CO)NC(=O)[C@@H](NC(=O)[C@H](C)NC(=O)[C@@H](N)CCCNC(=N)N)[C@@H](C)O)C(=O)N[C@@H](Cc1ccccc1)C(=O)N[C@@H](C)C(=O)OCc1ccccc1 (H-RATSNVFA-OBn)	4.42
CC(C)[C@H](NC(=O)[C@H](CC(N)=O)NC(=O)[C@@H](N)CO)C(=O)N[C@@H](Cc1ccc(O)cc1)C(=O)N[C@@H](C)C(=O)OCc1ccccc1 (H-SNVYA-OBn)	4.35
CC(C)[C@H](NC(=O)[C@H](CC(N)=O)NC(=O)[C@@H](N)CO)C(=O)N[C@@H](Cc1ccc(O)c(I)c1)C(=O)N[C@@H](C)C(=O)OCc1ccccc1 (H-SNV[Tyr(3-I)]A-OBn)	6.00
CC(C)[C@H](NC(=O)[C@H](CC(N)=O)NC(=O)[C@@H](N)CO)C(=O)N[C@@H](Cc1ccccc1)C(=O)N[C@@H](C)C(=O)NCc1ccccc1 (H-SNVFA-NHBn)	4.82
CC(C)[C@H](NC(=O)CNC(=O)[C@@H](N)CO)C(=O)N[C@@H](Cc1ccccc1)C(=O)N[C@@H](C)C(=O)OCc1ccccc1 (H-SGVFA-OBn)	3.35
C[C@H](NC(=O)[C@H](Cc1ccccc1)NC(=O)[C@H](Cc1ccccc1)NC(=O)[C@H](CC(N)=O)NC(=O)[C@@H](N)CO)C(=O)OCc1ccccc1 (H-SNFFA-OBn)	4.30
CC(C)[C@H](NC(=O)[C@H](CC(N)=O)NC(=O)[C@@H](N)CO)C(=O)N[C@@H](Cc1ccccc1)C(=O)N[C@@H](C)C(=O)OCCCCc1ccccc1 (H-SNVFA-X3)	4.72
CC(C)[C@H](NC(=O)[C@H](CC(N)=O)NC(=O)[C@@H](N)CO)C(=O)N[C@@H](Cc1c[nH]c2ccccc12)C(=O)N[C@@H](C)C(=O)OCc1ccccc1 (H-SNVWA-OBn)	5.22
CC(C)C[C@H](NC(=O)[C@H](CC(N)=O)NC(=O)[C@@H](N)CO)C(=O)N[C@@H](Cc1ccccc1)C(=O)N[C@@H](C)C(=O)OCc1ccccc1 (H-SNLFA-OBn)	5.52
CC(C)[C@H](NC(=O)[C@H](CC(N)=O)NC(=O)[C@@H](N)CO)C(=O)N[C@@H](Cc1ccc(-c2ccccc2)cc1)C(=O)N[C@@H](C)C(=O)OCc1ccccc1 (H-SNV[Bip]A-OBn)	6.00
CC(C)[C@@H](NC(=O)[C@@H](CC(N)=O)NC(=O)[C@H](N)CO)C(=O)N[C@H](Cc1ccccc1)C(=O)N[C@H](C)C(=O)OCc1ccccc1	4.92
CC(C)[C@H](NC(=O)[C@H](CC(N)=O)NC(=O)[C@@H]1CCCN1)C(=O)N[C@@H](Cc1ccccc1)C(=O)N[C@@H](C)C(=O)OCc1ccccc1 (H-PNVFA-OBn)	3.70
CC(C)[C@H](NC(=O)[C@H](CC(N)=O)NC(=O)C(C)(N)CO)C(=O)N[C@@H](Cc1ccccc1)C(=O)N[C@@H](C)C(=O)OCc1ccccc1 (stereo not given in full) (H-[ξαMeS]NVFA-OBn)	3.46
CC(C)[C@H](NC(=O)[C@H](CC(N)=O)NC(=O)[C@@H](N)CO)C(=O)N[C@@H](Cc1ccc2ccccc2c1)C(=O)N[C@@H](C)C(=O)OCc1ccccc1 (H-SNV[2Nal]A-OBn)	4.92
CC(C)[C@H](NC(=O)[C@H](CC(N)=O)NC(=O)[C@@H]1C[C@H](O)CN1)C(=O)N[C@@H](Cc1ccccc1)C(=O)N[C@@H](C)C(=O)OCc1ccccc1	4.25
CSCC[C@H](N)C(=O)N[C@@H](CC(N)=O)C(=O)N[C@H](C(=O)N[C@@H](Cc1ccccc1)C(=O)N[C@@H](C)C(=O)OCc1ccccc1)C(C)C (H-MNVFA-OBn)	4.12
CC(C)[C@H](NC(=O)[C@H](CC(N)=O)NC(=O)[C@@H](N)CO)C(=O)N[C@H](C(=O)N[C@@H](C)C(=O)OCc1ccccc1)C(c1ccccc1)c1ccccc1 (H-SNV[Dip]A-OBn)	5.22
CC(C)[C@H](NC(=O)[C@H](CC(N)=O)NC(=O)[C@@H](N)CS)C(=O)N[C@@H](Cc1ccccc1)C(=O)N[C@@H](C)C(=O)OCc1ccccc1 (H-CNVFA-OBn)	5.10
CC(C)[C@H](NC(=O)[C@H](CC(N)=O)NC(=O)[C@H](N)CO)C(=O)N[C@@H](Cc1ccccc1)C(=O)N[C@@H](C)C(=O)OCc1ccccc1	5.30
CC(C)[C@H](NC(=O)[C@H](CC(N)=O)NC(=O)[C@@H](N)CO)C(=O)N[C@@H](CC1CCCCC1)C(=O)N[C@@H](C)C(=O)OCc1ccccc1 (H-SNV[Cha]A-OBn)	4.92
CC(C)[C@H](NC(=O)[C@H](CC(N)=O)NC(=O)[C@@H](N)CO)C(=O)N[C@@H](Cc1cc(I)c(O)c(I)c1)C(=O)N[C@@H](C)C(=O)OCc1ccccc1 (H-SNV[Tyr(3,5-I2)]A-OBn)	5.15
CC(C)[C@H](NC(=O)[C@H](CC(N)=O)NC(=O)[C@H](CO)NC(=O)[C@@H](N)[C@@H](C)O)C(=O)N[C@@H](Cc1ccccc1)C(=O)N[C@@H](C)C(=O)OCc1ccccc1 (H-TSNVFA-OBn)	4.82
CC(C)[C@H](NC(=O)[C@H](CC(N)=O)NC(=O)[C@H](CO)NC(=O)[C@@H](NC(=O)[C@H](C)N)[C@@H](C)O)C(=O)N[C@@H](Cc1ccccc1)C(=O)N[C@@H](C)C(=O)OCc1ccccc1 (H-ATSNVFA-OBn)	4.51

These compounds were tested against T1, Myosin light chain kinase, smooth muscle (assay: Inhibition of calmodulin-independent form of myosin light chain kinase isolated from chicken gizzard.).
Outline: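 Chicken gizzard MLCK made calmodulin-independent by limited trypsin digestion. It was started with ATP and stopped with HCl. Phosphate in substrate was counted on phosphocellulose filters. IC50 was read graphically from duplicates at four concentrations and reported as the mean, or as % inhibition at one concentration.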

Compound	pIC50
CCCCOC(=O)[C@H](C)NC(=O)[C@H](Cc1ccccc1)NC(=O)[C@@H](NC(=O)[C@H](CC(N)=O)NC(=O)[C@@H](N)CO)C(C)C (H-SNVFA-X2)	3.73
CC(C)[C@H](NC(=O)[C@H](C)NC(=O)[C@@H](N)CO)C(=O)N[C@@H](Cc1ccccc1)C(=O)N[C@@H](C)C(=O)OCc1ccccc1 (H-SAVFA-OBn)	4.74
CC(C)[C@H](/C=C/[C@H](CC(N)=O)NC(=O)[C@@H](N)CO)C(=O)N[C@@H](Cc1ccccc1)C(=O)N[C@@H](C)C(=O)NCc1ccccc1	3.56
CC(C)[C@H](NC(=O)[C@H](CC(N)=O)NC(=O)[C@@H](N)CO)C(=O)N[C@@H](Cc1cccc2ccccc12)C(=O)N[C@@H](C)C(=O)OCc1ccccc1 (H-SNV[1Nal]A-OBn)	5.70
CC(C)[C@H](NC(=O)[C@H](CC(N)=O)NC(=O)[C@@H](N)CO)C(=O)N[C@@H](Cc1ccccc1)C(=O)N[C@@H](C)C(=O)OCCc1ccccc1 (H-SNVFA-OCH2CH2Ph)	4.30
CC(C)[C@H](NC(=O)[C@H](CC(N)=O)NC(=O)[C@@H](N)CO)C(=O)N[C@H](/C=C/C(CCCc1ccccc1)CCCc1ccccc1)Cc1ccccc1	6.22
CC(C)[C@@H](NC(=O)[C@@H](CC(N)=O)NC(=O)[C@@H](N)CO)C(=O)N[C@@H](Cc1ccccc1)C(=O)N[C@@H](C)C(=O)OCc1ccccc1	3.73
CC(C)[C@H](NC(=O)[C@H](CC(N)=O)NC(=O)[C@@H](N)CO)C(=O)N[C@@H](Cc1ccccc1)C(=O)N[C@H](C)C(=O)OCc1ccccc1	4.19
CC(C)[C@H](NC(=O)[C@H](CC(N)=O)NC(=O)[C@@H](N)CO)C(=O)N[C@H](CCCCc1ccccc1)Cc1ccccc1	4.92
CC(C)[C@@H](/C=C/[C@@H](Cc1ccccc1)C(=O)N[C@@H](C)C(=O)OCc1ccccc1)NC(=O)[C@H](CC(N)=O)NC(=O)[C@@H](N)CO	4.44
C[C@H](NC(=O)[C@H](Cc1ccccc1)NC(=O)[C@@H](NC(=O)[C@H](CC(N)=O)NC(=O)[C@@H](N)CO)[C@@H](C)O)C(=O)OCc1ccccc1 (H-SNTFA-OBn)	3.72
CC(C)[C@H](NC(=O)[C@H](CC(N)=O)NC(=O)[C@@H](N)CO)C(=O)N[C@H](Cc1ccccc1)C(=O)N[C@@H](C)C(=O)OCc1ccccc1	4.12
CC(C)[C@H](NC(=O)[C@H](CC(N)=O)NC(=O)[C@@H](N)CO)C(=O)N[C@H](/C=C\[C@@H](C)COCc1ccccc1)Cc1ccccc1	4.77
CC(C)[C@H](NC(=O)[C@H](CC(N)=O)NC(=O)[C@@H](N)CO)C(=O)N[C@@H](Cc1ccccc1)C(=O)N[C@@H](C)C(=O)NCc1ccccc1 (H-SNVFA-NHBn)	4.80
CC(C)[C@H](NC(=O)[C@H](CC(N)=O)NC(=O)[C@@H](N)CO)C(=O)N[C@H](/C=C/C=C/c1ccccc1)Cc1ccccc1	5.41
CC(C)[C@H](NC(=O)[C@H](CC(N)=O)NC(=O)[C@@H](N)CO)C(=O)N[C@H](/C=C/[C@@H](C)COCc1ccccc1)Cc1ccccc1	4.64
CC(C)[C@H](NC(=O)[C@H](CC(N)=O)NC(=O)[C@@H](N)CO)C(=O)N[C@@H](Cc1ccc(-c2ccccc2)cc1)C(=O)N[C@@H](C)C(=O)OCc1ccccc1 (H-SNV[Bip]A-OBn)	5.30
CC(C)[C@@H](CN[C@@H](Cc1ccccc1)C(=O)N[C@@H](C)C(=O)OCc1ccccc1)NC(=O)[C@H](CC(N)=O)NC(=O)[C@@H](N)CO	3.58
CC(C)[C@H](NC(=O)[C@H](CC(N)=O)NC(=O)[C@H](N)CO)C(=O)N[C@@H](Cc1ccccc1)C(=O)N[C@@H](C)C(=O)OCc1ccccc1	4.92
CC(C)[C@H](NC(=O)[C@@H](NC(=O)[C@@H](N)CO)C(C)C)C(=O)N[C@@H](Cc1ccccc1)C(=O)N[C@@H](C)C(=O)OCc1ccccc1 (H-SVVFA-OBn)	4.62

The compounds below were run against Myosin light chain kinase, smooth muscle (Gallus gallus) (UniProt P11799) (assay: Inhibition of native form of myosin light chain kinase at from chicken gizzard 100 uM).
Outline: as §1

Sequence of Myosin light chain kinase, smooth muscle (Gallus gallus) (P11799 whole entry): as above

Compound	inhibition
CC(C)[C@H](NC(=O)[C@@H](CC(N)=O)NC(=O)[C@H](N)CO)C(=O)N[C@@H](Cc1ccccc1)C(=O)N[C@@H](C)C(=O)OCc1ccccc1	14%

From ChEMBL document CHEMBL1124728, “Small peptide inhibitors of smooth muscle myosin light chain kinase” (J Med Chem, 1990)
